The source made the active and inactive calls. The calls are words filed in the database; no cut-off is given here.
Columns and labels:
C2C12 [1] = assay: Osteogenic activity in mouse C2C12 cells assessed as increase of Runx2 mRNA expression at 50 nM after 6 days by RT-PCR analysis relative to control; format: functional
Summary of the method: (§1)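 Quantitative real-time PCR of mRNA from C2C12 cells, 1 × 10^6 cells per 60-mm plate, treated 6 days; rhBMP-2 at 300 ng/mL served as reference osteoblastogenesis inducer.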

C2C12 [2] = assay: Osteogenic activity in mouse C2C12 cells assessed as increase of BMP2 mRNA expression at up to 50 nM after 6 days by RT-PCR analysis; format: functional, cell-based; summary of the method: as §1
C2C12 [3] = assay: Osteogenic activity in mouse C2C12 cells assessed as increase of BMP4 mRNA expression at up to 50 nM after 6 days by RT-PCR analysis; format: functional, cell-based; summary of the method: as §1
C2C12 [4] = assay: Osteogenic activity in mouse C2C12 cells assessed as increase of BMP6 mRNA expression at up to 50 nM after 6 days by RT-PCR analysis; format: functional, cell-based; summary of the method: as §1
C2C12 [5] = assay: Osteogenic activity in mouse C2C12 cells assessed as increase of BMP7 mRNA expression at up to 50 nM after 6 days by RT-PCR analysis; format: functional, cell-based; summary of the method: as §1
C2C12 [6] = assay: Osteogenic activity in mouse C2C12 cells assessed as increase of BMP9 mRNA expression at up to 50 nM after 6 days by RT-PCR analysis; format: functional, cell-based; summary of the method: as §1
C2C12 [7] = assay: Osteogenic activity in mouse C2C12 cells assessed as inhibition of multinucleated osteoclasts formation after 6 days; format: functional, cell-based
Mus musculus [8] = assay: Osteogenic activity in mouse assessed as induction of woven bone formation at 10 uM administered with collagen sponges in calvarial bone after 3 weeks; format: functional, organism-based
Summary of the method: (§2)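 Collagen sponges holding 5 μL of compound solution or PBS vehicle placed onto mouse calvarial bones; after 3-week implantation calvariae removed, fixed, decalcified, paraffin-embedded and sectioned for histology of woven bone formation.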

Mus musculus [9] = assay: Osteogenic activity in mouse assessed as induction of woven bone formation at 50 uM administered with collagen sponges in calvarial bone after 3 weeks; format: functional, organism-based; summary of the method: as §2
Oryctolagus cuniculus = species: Oryctolagus cuniculus; assay: Osteogenic activity in rabbit calvarial bone fracture healing model assessed as bone formation at 100 to 200 nM after 4 weeks; format: functional
C2C12 [10] = assay: Cytotoxicity against mouse C2C12 cells up to 100 uM after 3 days; format: cell-based; conditions: c2c12, 72 h
C2C12 [11] = assay: Inhibition of HDAC in mouse C2C12 cells at 5 to 100 nM after 24 hrs by fluorescence assay; format: cell-based
Summary of the method: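 Total HDAC activity in intact C2C12 cells, 4 × 10^3 cells/well, cultured 24 h, pretreated with compound 1 h, then incubated with fluorogenic deacetylase Lysyl substrate; HDAC activity read by fluorescence per kit protocol.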

C2C12 [12] = assay: Inhibition of HDAC in mouse C2C12 cells assessed as increase of acetylated histone level after 24 hrs by Western blotting; format: cell-based
Summary of the method: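 C2C12 cells, 2 × 10^6 cells per 100-mm plate, cultured 24 h, then treated 24 h; protein extracts analysed for hyperacetylated histones by Western blot with actin as loading control.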

C2C12 [13] = assay: Induction of osteoblast differentiation in mouse C2C12 cells assessed as increase of alkaline phosphatase expression after 6 days; format: functional, cell-based
Summary of the method: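 C2C12 cells, 4 × 10^3 cells/well, cultured 24 h, then treated for 6 days with medium changed every 3 days; osteoblast differentiation assessed by alkaline phosphatase staining.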

C2C12 [14] = assay: Induction of osteoblast differentiation in mouse C2C12 cells assessed as increase of osteopontin expression up to 100 nM after 6 days; format: functional, cell-based
[15] = target: Runt-related transcription factor 2 (Mus musculus) (UniProt Q08775); assay: Activation of Runx2 activity in mouse C2C12 cells at 50 nM after 24 hrs by luciferase reporter gene assay relative to control; format: cell-based
Runt-related transcription factor 2 (Mus musculus), sequence (Q08775 whole entry): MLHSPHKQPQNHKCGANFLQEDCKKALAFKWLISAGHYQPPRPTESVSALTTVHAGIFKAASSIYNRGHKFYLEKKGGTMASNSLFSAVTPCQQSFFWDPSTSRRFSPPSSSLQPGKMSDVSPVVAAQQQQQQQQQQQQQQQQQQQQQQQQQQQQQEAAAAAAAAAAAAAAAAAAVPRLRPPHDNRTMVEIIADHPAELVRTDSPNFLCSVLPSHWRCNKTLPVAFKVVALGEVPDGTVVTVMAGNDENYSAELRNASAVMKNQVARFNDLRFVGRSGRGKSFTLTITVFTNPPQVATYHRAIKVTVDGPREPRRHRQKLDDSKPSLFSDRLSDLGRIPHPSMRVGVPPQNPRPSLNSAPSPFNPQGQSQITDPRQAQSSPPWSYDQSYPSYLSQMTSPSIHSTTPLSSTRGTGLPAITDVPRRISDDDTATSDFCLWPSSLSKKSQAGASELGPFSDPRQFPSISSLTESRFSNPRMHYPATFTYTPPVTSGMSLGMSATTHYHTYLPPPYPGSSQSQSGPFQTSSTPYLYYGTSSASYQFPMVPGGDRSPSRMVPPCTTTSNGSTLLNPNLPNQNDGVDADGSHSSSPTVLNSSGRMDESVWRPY
Summary of the method: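 6×OSE2-luc plasmid-transfected C2C12 cells, 4 × 10^3 cells/well, cultured 1 day, then 1 day in DMEM with 5% FBS with or without compound; Runx2 activation read as luciferase activity.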

CCCCCCCC(=O)SCC/C=C/[C@@H]1CC(=O)NCc2nc(cs2)C2=N[C@@](C)(CS2)C(=O)N[C@@H](C(C)C)C(=O)O1 [LARGAZOLE]
fold change (FC) (C2C12 [1]): 3 | Activity (C2C12 [2]): Active | Activity (C2C12 [3]): Active | Activity (C2C12 [4]): Active | Activity (C2C12 [5]): Active | Activity (C2C12 [6]): Active | Activity (C2C12 [7]): Active | Activity (Mus musculus [8]): Active | Activity (Mus musculus [9]): Active | Activity (Oryctolagus cuniculus): Active | Activity (C2C12 [10]): Non-toxic | inhibition (C2C12 [11]): Active | inhibition (C2C12 [12]): Dose-dependent effect | Activity (C2C12 [13]): Active | Activity (C2C12 [14]): Active | fold change (FC) [15]: 29

From ChEMBL document CHEMBL1671848, “In Vitro and In Vivo Osteogenic Activity of Largazole” (ACS Med Chem Lett, 2011)
